Assay results: ChEMBL document CHEMBL3272249, “Esters of N-tert-butylarterenol. Long-acting new bronchodilators with reduced cardiac effects” (J Med Chem, 1976)

Tests used:
Canis familiaris [1] = assay: Bronchodilator activity in dog assessed as time of inhibition of carbachol or histamine-induced bronchoconstriction at 5 mg/kg, iv relative to control; type: functional, Canis lupus familiaris
Procedure, shortened: (§1)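 Anesthetized dogs with an airway cannula and a nonbreathing valve. Bronchoconstriction was induced by iv carbachol (2–4 μg/kg) or histamine diphosphate (20–50 μg/kg) and read as change in airway pressure by transducer. Each compound was tested against both agonists in different dogs, and the results were combined and averaged. Effect is % inhibition of control constriction, with at least three dogs per dose. Drugs were dissolved fresh in distilled water, diluted in saline and kept on ice.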

Canis familiaris [2] = assay: Bronchodilator activity in dog assessed as degree of inhibition of carbachol or histamine-induced bronchoconstriction at 5 mg/kg, iv relative to control; type: functional; conditions: Canis lupus familiaris
Procedure, shortened: (§2)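 Anesthetized dogs, trachea cannulated with a nonbreathing valve. Bronchoconstriction induced by iv carbachol (2–4 μg/kg) or histamine diphosphate (20–50 μg/kg) in separate animals, and airway pressure recorded by transducer. Drug stocks were made fresh in distilled water, diluted in saline and kept on ice. Read-out was percent inhibition of control constriction, averaged over at least three dogs per dose at the higher dose. Carbachol and histamine data were combined.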

Canis familiaris [3] = assay: Cardiotoxicity in spontaneously respiring dog assessed as time of increase in heart rate at 10 to 20 mg/kg, iv relative to control; type: toxicity, organism-based, Canis lupus familiaris; design: dose 10-20 mg/kg, route intravenous; conditions: in vivo
Procedure, shortened: (§3)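 Anesthetized, spontaneously respiring dogs. Heart rate monitored by lead II EKG; blood pressure from right femoral artery by pressure transducer. Rise in heart rate (beats/min) scored ±=5-15, +=20-40, ++=40-60, +++=>60, n>4/dose; duration of the rise in h. Drug stocks freshly made in distilled water, diluted in physiological saline, kept on ice.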

Canis familiaris [4] = assay: Bronchodilator activity in dog assessed as time of inhibition of carbachol or histamine-induced bronchoconstriction at 10 to 20 mg/kg, iv relative to control; type: functional, Canis lupus familiaris; conditions: dose mg/kg 10-20
Procedure, shortened: (§4)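 Dog with airway cannulated through a nonbreathing valve. Bronchoconstriction induced by iv carbachol (2–4 µg/kg) or histamine diphosphate (20–50 µg/kg); airway pressure recorded by pressure transducer. Each compound tested against both agonists in different animals, and results were combined and averaged. Bronchodilation = % inhibition of control constriction; degree scored as +, ++, +++ (20-45, 45-70, >70%) from higher dose, ≥3 dogs/dose; duration in h.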

Canis familiaris [5] = assay: Cardiotoxicity in spontaneously respiring dog assessed as degree of increase in heart rate at 10 to 20 mg/kg, iv relative to control; type: toxicity, organism-based, Canis lupus familiaris; design: dose 10-20 mg/kg, route intravenous; conditions: in vivo; procedure, shortened: as §3
Canis familiaris [6] = assay: Bronchodilator activity in dog assessed as degree of inhibition of carbachol or histamine-induced bronchoconstriction at 10 to 20 mg/kg, iv relative to control; type: functional, Canis lupus familiaris; conditions: dose mg/kg 10-20; procedure, shortened: as §4
Canis familiaris [7] = assay: Bronchodilator activity in dog assessed as time of inhibition of carbachol or histamine-induced bronchoconstriction at 5 to 10 mg/kg, iv relative to control; type: functional, Canis lupus familiaris; conditions: dose mg/kg 5-10; procedure, shortened: as §1
Canis familiaris [8] = assay: Bronchodilator activity in dog assessed as degree of inhibition of carbachol or histamine-induced bronchoconstriction at 5 to 10 mg/kg, iv relative to control; type: functional, Canis lupus familiaris; conditions: dose mg/kg 5-10; procedure, shortened: as §2
Canis familiaris [9] = assay: Cardiotoxicity in spontaneously respiring dog assessed as degree of increase in heart rate at 100 to 200 mg/kg, iv relative to control; type: toxicity, organism-based, Canis lupus familiaris; design: dose 100-200 mg/kg, route intravenous; conditions: in vivo
Procedure, shortened: (§5)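 Anesthetized, spontaneously respiring dogs. Heart rate was taken from a lead II EKG, and blood pressure from the right femoral artery by transducer. The increase in heart rate (beats/min) was scored on a graded scale with more than 4 dogs per dose, and its duration was recorded. Drugs were dissolved fresh in distilled water, diluted in physiological saline and kept on ice.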

Canis familiaris [10] = assay: Bronchodilator activity in dog assessed as time of inhibition of carbachol or histamine-induced bronchoconstriction at 100 to 200 mg/kg, iv relative to control; type: functional, Canis lupus familiaris; conditions: dose mg/kg 100-200
Procedure, shortened: (§6)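 Dog airway model: anesthetized, cannulated via a nonbreathing valve, with airway pressure changes recorded after iv carbachol (2–4 μg/kg) or histamine diphosphate (20–50 μg/kg) challenge, each agonist in different animals. Compounds were given iv, intraduodenally or intratracheally from fresh aqueous stocks diluted in saline. Duration (h) of inhibition of induced bronchoconstriction was followed, and the two agonist datasets were pooled.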

Canis familiaris [11] = assay: Bronchodilator activity in dog assessed as time of inhibition of carbachol or histamine-induced bronchoconstriction at 300 to 1200 mg/kg, it relative to control; type: functional, Canis lupus familiaris; conditions: dose mg/kg 300-1200; route endotracheal; procedure, shortened: as §6
Canis familiaris [12] = assay: Bronchodilator activity in dog assessed as degree of inhibition of carbachol or histamine-induced bronchoconstriction at 100 to 200 mg/kg, iv relative to control; type: functional, Canis lupus familiaris; conditions: dose mg/kg 100-200; procedure, shortened: as §2
Canis familiaris [13] = assay: Bronchodilator activity in dog assessed as degree of inhibition of carbachol or histamine-induced bronchoconstriction at 300 to 1200 mg/kg, it relative to control; type: functional, Canis lupus familiaris; conditions: dose mg/kg 300-1200; route endotracheal; procedure, shortened: as §2
Canis familiaris [14] = assay: Cardiotoxicity in spontaneously respiring dog assessed as time of increase in heart rate at 4 to 8 mg/kg, iv relative to control; type: toxicity, organism-based, Canis lupus familiaris; design: dose 4-8 mg/kg, route intravenous; conditions: in vivo; procedure, shortened: as §5
Canis familiaris [15] = assay: Cardiotoxicity in spontaneously respiring dog assessed as time of increase in heart rate at 200 to 400 mg/kg, id relative to control; type: toxicity, organism-based, Canis lupus familiaris; design: dose 200-400 mg/kg, route intraduodenal; conditions: in vivo, other; procedure, shortened: as §5
Canis familiaris [16] = assay: Bronchodilator activity in dog assessed as time of inhibition of carbachol or histamine-induced bronchoconstriction at 4 to 8 mg/kg, iv relative to control; type: functional, Canis lupus familiaris; conditions: dose mg/kg 4-8; procedure, shortened: as §6
Canis familiaris [17] = assay: Bronchodilator activity in dog assessed as time of inhibition of carbachol or histamine-induced bronchoconstriction at 200 to 400 mg/kg, id relative to control; type: functional, Canis lupus familiaris; conditions: dose mg/kg 200-400; route intraduodenal; procedure, shortened: as §6
Canis familiaris [18] = assay: Bronchodilator activity in dog assessed as time of inhibition of carbachol or histamine-induced bronchoconstriction at 400 to 800 mg/kg, it relative to control; type: functional, Canis lupus familiaris; conditions: dose mg/kg 400-800; route endotracheal; procedure, shortened: as §6
Canis familiaris [19] = assay: Cardiotoxicity in spontaneously respiring dog assessed as degree of increase in heart rate at 4 to 8 mg/kg, iv relative to control; type: toxicity, organism-based, Canis lupus familiaris; design: dose 4-8 mg/kg, route intravenous; conditions: in vivo; procedure, shortened: as §5
Canis familiaris [20] = assay: Cardiotoxicity in spontaneously respiring dog assessed as degree of increase in heart rate at 200 to 400 mg/kg, id relative to control; type: toxicity, organism-based, Canis lupus familiaris; design: dose 200-400 mg/kg, route intraduodenal; conditions: in vivo, other; procedure, shortened: as §5
Canis familiaris [21] = assay: Bronchodilator activity in dog assessed as degree of inhibition of carbachol or histamine-induced bronchoconstriction at 4 to 8 mg/kg, iv relative to control; type: functional, Canis lupus familiaris; conditions: dose mg/kg 4-8; procedure, shortened: as §2
Canis familiaris [22] = assay: Bronchodilator activity in dog assessed as degree of inhibition of carbachol or histamine-induced bronchoconstriction at 200 to 400 mg/kg, id relative to control; type: functional, Canis lupus familiaris; conditions: dose mg/kg 200-400; route intraduodenal; procedure, shortened: as §2
Canis familiaris [23] = assay: Bronchodilator activity in dog assessed as degree of inhibition of carbachol or histamine-induced bronchoconstriction at 400 to 800 mg/kg, it relative to control; type: functional, Canis lupus familiaris; conditions: dose mg/kg 400-800; route endotracheal; procedure, shortened: as §2
Canis familiaris [24] = assay: Bronchodilator activity in dog assessed as time of inhibition of carbachol or histamine-induced bronchoconstriction at 25 to 100 mg/kg, iv relative to control; type: functional, Canis lupus familiaris; conditions: dose mg/kg 25-100; procedure, shortened: as §6
Canis familiaris [25] = assay: Bronchodilator activity in dog assessed as degree of inhibition of carbachol or histamine-induced bronchoconstriction at 25 to 100 mg/kg, iv relative to control; type: functional, Canis lupus familiaris; conditions: dose mg/kg 25-100; procedure, shortened: as §2

CC(C)(C)CC(=O)Oc1ccc([C@@H](O)CNC(C)(C)C)cc1O.CS(=O)(=O)O
Time (Canis familiaris [1]): >3 h | inhibition in vivo at 5 mg/kg (Canis familiaris [2]): 45%

CC(C)C(=O)Oc1ccc([C@@H](O)CNC(C)(C)C)cc1OC(=O)C(C)C.Cl
Time (Canis familiaris [1]): <0.5 h | inhibition in vivo at 5 mg/kg (Canis familiaris [2]): 20%

CC(C)(C)NC[C@H](O)c1ccc(OC(=O)C(C)(C)C)c(O)c1.CS(=O)(=O)O
Time (Canis familiaris [3]): < 0.5 h | Time (Canis familiaris [4]): <2 h | Activity (Canis familiaris [5]): 40% | inhibition (INH) (Canis familiaris [6]): 45%

CCC(C)C(=O)Oc1ccc([C@@H](O)CNC(C)(C)C)cc1OC(=O)C(C)CC.Cl (some centres not stated)
Time (Canis familiaris [7]): <1 h | inhibition (INH) (Canis familiaris [8]): 45%

CS(=O)(=O)O.Cc1ccccc1C(=O)Oc1ccc([C@@H](O)CNC(C)(C)C)cc1OC(=O)c1ccccc1C
Activity (Canis familiaris [9]): 20% | Time (Canis familiaris [10]): <4 h | Time (Canis familiaris [11]): <3 h | inhibition (INH) (Canis familiaris [12]): 20% | inhibition (INH) (Canis familiaris [13]): 20%

CC(C)CC(=O)Oc1ccc([C@@H](O)CNC(C)(C)C)cc1OC(=O)CC(C)C.Cl
Time (Canis familiaris [14]): < 1 h | Time (Canis familiaris [15]): < 3 h | Time (Canis familiaris [16]): <2 h | Time (Canis familiaris [17]): 3 h | Time (Canis familiaris [18]): <2 h | Activity (Canis familiaris [19]): 20 beats/min | Activity (Canis familiaris [20]): 40 beats/min | inhibition (INH) (Canis familiaris [21]): >70% | inhibition (INH) (Canis familiaris [22]): 45% | inhibition (INH) (Canis familiaris [23]): >70%

COc1ccc(CC(=O)Oc2ccc([C@@H](O)CNC(C)(C)C)cc2OC(=O)Cc2ccc(OC)cc2)cc1.Cl
Time (Canis familiaris [24]): 2 h | inhibition (INH) (Canis familiaris [25]): >70%
